High-throughput results: PubChem BioAssay, several laboratories
Many of the other results were omitted from the sample, so hits are more common in it than they were.
NALP3 yeast inh = NALP3 inhibition in yeast; Yeast reconstituted NLRP3/ASC/caspase-1, beta-gal luminescence, 24 h; inhibition, % at 10 µM; 330,000 compounds, 0.39% hits; AID 2825;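 active = inhibition of 50% or more; inactive = inhibition below 50%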
Calb FLC = affects C. albicans growth with fluconazole; C. albicans CaCi-2 + fluconazole, Alamar Blue growth, 48 h; growth inhibition, % (concentration not given with the values); 300,000 compounds, 0.57% hits; AID 1979;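 active = growth inhibition above about 58% in most replicates, limit read from the data, passing the limit was not always enough; inconclusive = exactly half the replicates above a set limit; inactive = most replicates below a set limit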;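 also: all wells also contain fluconazole at 8 µg/ml as a sub-toxic cotreatment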
L major viab = Leishmania major promastigote growth inhibition. Leishmania major promastigotes, resazurin fluorescence viability. inhibition, % at 10 µM. 200,000 compounds, 9% hits. AID 1063; in the data active = inhibition above about 50%;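 also: promastigotes grown with compound for 44 hours at 28 °C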
NALP1 yeast inh = inhibitors of NALP1 inflammasome in yeast | S. cerevisiae NALP1/ASC/caspase-1 growth, X-gal OD620, 72 h | inhibition, % at 10 µM | 280,000 compounds, 0.61% hits | AID 2071; in the data active = inhibition mostly above about 24%, no sharp cut-off; inactive = mostly below about 32%
PolyA inhibitor = inhibitors of polyadenylation in S. cerevisiae. 300,000 compounds, 0.02% hits. activity score, % at 12 µM. S. cerevisiae SKY197-pL101 polyadenylation reporter, beta-gal luminescence; efflux-impaired pdr1/pdr3 knockout yeast; score 100 = 6 SD above DMSO;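 active = lowest replicate activity score at least 50, where 100 means six control SD above control mean; inconclusive = lowest score under 50 but half or more replicates reach 50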;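 also: yeast exposed to compound for 9 h at 30 °C; higher score means more reporter readthrough which indicates perturbed polyadenylation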
T cruzi repl = blocks replication of Trypanosoma cruzi; 300,000 compounds, 1.4% hits; inhibition, % (no concentration beside the values); T. cruzi beta-gal in NIH3T3, luminescence, 90 h; AID 1885;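 active = mean inhibition across valid replicates above about 55%, limit read from the data; inconclusive = mean below that limit but half or more replicates reach it; inactive = mean below it, under half of replicates reach it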;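 also: signal also drops with host cell toxicity which is not excluded here; higher percent means less beta-gal luminescence so fewer parasites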
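Test system: β-gal T. cruzi (Tulahuen C4) inside NIH/3T3 cells / Quantity: 5,000 cells/well / Measured by: luminescence from GalScreen with 0.05% NP40, read after 60 min / Medium: DMEM plus 2% FBS / Measure: parasite load inhibition, % / Reagent: Tulahuen C4 trypomastigotes, 5000/well / Schedule: co-culture of at least 90 h after 3 h attachment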
Of the large screens only hits and unclear results are named; the others gave an inactive call.

CCOc1ccccc1C(=O)Nc1cccc2cccnc12	none (no result: L major viab)
O=C(O)CCCC(=O)Nc1ccccc1C(=O)N1CCCC1	none
CC(Sc1ccc(S(=O)(=O)N2CCCCCC2)cn1)C(N)=O (configuration not stated)	none (no result: Calb FLC, L major viab, NALP1 yeast inh, PolyA inhibitor, T cruzi repl)
OC(COc1c(F)cc(Br)cc1F)CN1CCN(c2ccc(F)cc2)CC1 (configuration not stated)	L major viab 87
COCCNC(=O)CN1CCN(S(=O)(=O)c2ccc3c(c2)CCCC3)CC1	none (no result: Calb FLC, L major viab, NALP1 yeast inh, PolyA inhibitor, T cruzi repl)
O/N=C/c1ccc(-c2ccccc2OC(F)(F)F)o1	NALP1 yeast inh 36 (no result: L major viab)
N#Cc1ccccc1NC(=O)CNc1ccccc1N1CCCCC1	L major viab 71
O=C(NNC(=O)c1cccnc1SCc1cccc([N+](=O)[O-])c1)c1ccccn1	Calb FLC inconclusive, L major viab 98, T cruzi repl 65
COc1ccccc1CNc1ccc2c(c1)CCC2	T cruzi repl 55 (no result: L major viab)
COc1ccc(CNCC(C)NCc2ccc(OC)c(OC)c2)cc1OC (configuration not stated)	none (no result: L major viab)
Nc1cc[n+](CC(=O)c2ccc3c(c2)OCCO3)cc1	L major viab 77.8
Cc1ccc(CC(=O)N2CCN(C(=O)c3ccco3)CC2)cc1	none
CC(C)CC(=O)Nc1nnc(CSCc2ccc(F)cc2)s1	none (no result: L major viab)
O=C(Oc1ccc(/C=N/Nc2nc(N3CCCCC3)nc(N3CCCCC3)n2)cc1)c1ccco1	none
CCCCOC(=O)c1ccc(NC(=S)NC(=O)c2c(Br)c(C)nn2C)cc1	none
CC(O)CNCCCOc1cccc(Oc2ccccc2)c1 (configuration not stated)	L major viab 98.9
CCOC(=O)c1c(NC(=O)C2=C(C)NC(=S)NC2c2ccc(CC)cc2)sc(C)c1C (configuration not stated)	L major viab 85
COc1ccccc1NC(=O)NC1CCCCCCC1	none (no result: L major viab, PolyA inhibitor, T cruzi repl)
O=C(CCN1CCCCCC1)c1ccccc1	L major viab 88 (no result: Calb FLC, PolyA inhibitor, T cruzi repl)
COc1ccc(C(=O)N2CCN(c3nc4cc(C)ccc4cc3C#N)CC2)c(OC)c1	L major viab 63.4
COC(=O)c1c(NC(=O)COc2ccc(Cl)cc2)sc2c1CC(C)(C)NC2(C)C	T cruzi repl 65.4 (no result: L major viab)
CC(NC(=S)NCCCN1CCOCC1)C1CC2CCC1C2 (configuration not stated)	L major viab 87.0 (no result: NALP3 yeast inh, Calb FLC, PolyA inhibitor, T cruzi repl)
CCOc1ccc(CCNC(=O)CN2C(=O)CCSc3ccccc32)cc1	none (no result: L major viab)
CNC(=O)c1ccccc1S(=O)(=O)c1ccccc1C#N	NALP1 yeast inh 28
COc1ccc2cc(C#N)c(N3CCN(C(=O)c4ccccc4C)CC3)nc2c1	none
CN(C)CCCN(C(=O)c1ccc(S(=O)(=O)N(C)C2CCCCC2)cc1)c1nc2ccc(F)cc2s1	none (no result: L major viab)
c1coc(CN2CNc3nc4ccccc4n3C2)c1	none (no result: L major viab)
O=[N+]([O-])c1ccc(N/N=C/c2cccnc2)cc1	none (no result: L major viab)
CSc1ccc(-c2nc3cnccn3c2Nc2ccc3c(c2)OCO3)cc1	L major viab 100.3
O=C(COC(=O)/C=C/c1ccc(C(F)(F)F)cc1)NCc1ccco1	none (no result: L major viab)
Cc1ccnc(NC2CCCCC2)c1	NALP1 yeast inh 21
CN1CCN(NC(=O)/C=C/c2ccc(Br)cc2)CC1	none (no result: L major viab)
O=C(Nc1cc(Sc2nc3ccccc3s2)cc([N+](=O)[O-])c1)c1cccc(F)c1F	L major viab 73
Clc1ccc(-c2nc3ccccn3c2CN2CCCCC2)cc1	L major viab 76.8 (no result: Calb FLC, PolyA inhibitor)
CC(C)n1nnnc1SCC(=O)N(C)C1CCS(=O)(=O)C1 (configuration not stated)	none (no result: Calb FLC, L major viab, NALP1 yeast inh, PolyA inhibitor, T cruzi repl)
CC1C/C(=N\NC(=S)NC(C)C)CC(C)(C)C1 (configuration not stated)	L major viab 100
OCCC1CN(Cc2ccccc2OC2CCCC2)CCN1Cc1ccsc1 (configuration not stated)	L major viab 61
CC(NC(=O)c1ccco1)C(=O)N1CCCCC1 (configuration not stated)	none (no result: L major viab)
Cc1ccc(C)c(OCCn2cc(/C=C(/C#N)C(=O)NCC3CCCO3)c3ccccc32)c1 (configuration not stated)	L major viab 97.9
CC(=O)N1CCCc2cc(S(=O)(=O)N3CCN(c4ccccn4)CC3)ccc21	none
Clc1ccccc1OCCCn1ccnc1	none (no result: L major viab)
CCOC(=O)C(C)N1C(=O)S/C(=C/c2ccc3c(c2)n(C)c(=O)n3C)C1=O (configuration not stated)	L major viab 67
CCOC(=O)c1cnc(-n2nc(C)cc2C)nc1NNc1nc(-c2ccccc2)cc(-c2ccccc2)n1	L major viab 100
Cc1nc(N2CCOCC2)nc(OC(C)C)c1[N+](=O)[O-]	none
Cc1c(S(=O)(=O)N2CCc3ccccc3C2)c(=O)n(C)c(=O)n1C	none (no result: NALP1 yeast inh)
COc1cccc(-n2c(SCc3cc(=O)oc4cc(O)c(O)cc34)nc3ccccc3c2=O)c1	Calb FLC 106 (no result: NALP3 yeast inh)
O=CNNC(=O)c1cccc([N+](=O)[O-])c1	Calb FLC inconclusive
CCOC(=O)C1CCN(C(C(=O)NC2CCCC2)c2ccc(C)cc2)CC1 (configuration not stated)	NALP1 yeast inh 36
O=C(COC(=O)CC(c1ccccc1)c1ccccc1)NCc1ccc(Cl)cc1	L major viab 69 (no result: NALP3 yeast inh)
CC(C)NCC(=O)Nc1c2c(nc3ccccc13)CCC2	none (no result: L major viab)
CC(C)(C)N1C(=O)[C@H]2[C@@H](c3ccc(Br)cc3)N3C(=O)N(c4cccc(Br)c4)C(=O)[C@@]3(Cc3ccccc3)[C@H]2C1=O	T cruzi repl 58 (no result: L major viab)
COc1cc(C(=O)NNC(=O)c2cc(=O)[nH]c3ccccc23)cc(OC)c1OC	none (no result: L major viab, NALP1 yeast inh)
COc1cccc(CN2CCCC(CNC(=O)c3ccc(F)cc3)C2)c1OC (configuration not stated)	T cruzi repl 68
COc1cc(S(=O)(=O)N(C)C2CCCCC2)c(C)cc1C	none (no result: NALP3 yeast inh)
COc1ccccc1OP(=O)(O)Oc1ccccc1OC	none
CCOc1ccccc1N1CCN(C(=O)c2cc3c(s2)CCC3)CC1	L major viab 68
CCOC(=O)C1=C(Nc2ccccc2)CC(C)(O)C(C(=O)OCC)C1c1ccc(Br)cc1 (configuration not stated)	L major viab 92
O=C(NCc1ccccc1)C1c2ccccc2Oc2ccccc21	Calb FLC 118
Cc1nnc(SC(C)C(=O)Nc2c(C)n(C)n(-c3ccccc3)c2=O)n1N (configuration not stated)	none
CCCN(CCC)CCCNC(=S)Nc1ccc2nc(N3CCN(C)CC3)cc(C)c2c1	L major viab 65.0, T cruzi repl 57.0
O=C(/C=C/c1ccccc1[N+](=O)[O-])NCCN1C(=O)S/C(=C\c2ccc(F)cc2)C1=O	none
COc1ccccc1NC(=O)NNC(=O)c1cc2ccccc2cc1O	Calb FLC 86 (no result: L major viab)
CSc1cnc2c(N)nc(N(C)C)nc2n1	Calb FLC 95.1, L major viab 57.7
CSCC[C@H](NC(=O)N1CCn2c1nc1ccccc12)C(=O)NCC1CCCO1 (some centres not stated)	none (no result: L major viab)
Cc1c(Cl)cccc1-c1ccc(/C=N/n2cnnc2)o1	L major viab 69
